According to ChEMBL document CHEMBL5724801, “EUbOPEN Chemogenomics Library - Multiplex” (2024):
Values joined by “and” are separate entries in the source; they are usually repeats but may differ in a detail not shown here. Identical values can stand only once.

System: U2OS
Assay: Multiplex assay against U2OS
Format: toxicity, cell-based
Conditions: human
In short: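 Live cells were stained at seeding with Hoechst33342, BioTracker Green Microtubule Cytoskeleton Dye, MitoTracker Red and Annexin V Alexa Fluor 680. Following compound addition, they were imaged on a CQ1 microscope at 37°C and 5% CO2 and gated by CellPathfinder machine learning into Hoechst high-intensity objects or normal cells, with normal cells split into healthy, pyknosed or fragmented nuclei and pyknosed cells into mitotic or apoptotic. Tubulin, mitochondrial-mass and membrane-permeability phenotypes are per cents of healthy-nucleus cells.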

[1] = 12 h, 1 µM, compound concentration 1 uM
[2] = 12 h, 10 µM, compound concentration 10 uM
[3] = 24 h, 1 µM, compound concentration 1 uM
[4] = 24 h, 10 µM, compound concentration 10 uM
[5] = 48 h, 1 µM, compound concentration 1 uM
[6] = 48 h, 10 µM, compound concentration 10 uM

Structure (SMILES): CC(C)(O)c1cnc(N2C[C@@]3(CCC[C@](C)(Cn4cnc5ccc(C#N)cc54)C3)OC2=O)cn1 [GSK2798745]
- Population Apoptotic (%) [1]: 63.64% and 30.77%
- Population Fragmented Nuclei (%) [1]: 3.45% and 3.94%
- Population Healthy Nuclei (%) [1]: 87.8% and 85.83%
- Population Hoechst High Intensity Objects (%) [1]: 0%
- Population Membrane Permeable-Phenotype (%) [1]: 0.6% and 4.59%
- Population Mitochondria Different-Phenotype (%) [1]: 0.3% and 10.09%
- Population Mitotic Cells (%) [1]: 36.36% and 69.23%
- Population Normal (%) [1]: 100%
- Population Pyknosed Nuclei (%) [1]: 8.75% and 10.24%
- Population Tubulin-Different-Phenotype (%) [1]: 1.51% and 0%
- Total Cell Count [1]: 377 and 127
- Population Apoptotic (%) [2]: 39.02% and 48.39%
- Population Fragmented Nuclei (%) [2]: 1.62% and 2.98%
- Population Healthy Nuclei (%) [2]: 87.33% and 78.57%
- Population Hoechst High Intensity Objects (%) [2]: 0%
- Population Membrane Permeable-Phenotype (%) [2]: 2.16% and 6.06%
- Population Mitotic Cells (%) [2]: 60.98% and 51.61%
- Population Normal (%) [2]: 100%
- Population Pyknosed Nuclei (%) [2]: 11.05% and 18.45%
- Population Tubulin-Different-Phenotype (%) [2]: 3.7% and 1.52%
- Total Cell Count [2]: 371 and 168
- Population Apoptotic (%) [3]: 40.48% and 23.53%
- Population Fragmented Nuclei (%) [3]: 1.65% and 5.56%
- Population Healthy Nuclei (%) [3]: 89.67% and 83.95%
- Population Hoechst High Intensity Objects (%) [3]: 0%
- Population Membrane Permeable-Phenotype (%) [3]: 0.23% and 2.94%
- Population Mitochondria Different-Phenotype (%) [3]: 0.23% and 2.94%
- Population Mitotic Cells (%) [3]: 59.52% and 76.47%
- Population Normal (%) [3]: 100%
- Population Pyknosed Nuclei (%) [3]: 8.68% and 10.49%
- Population Tubulin-Different-Phenotype (%) [3]: 0.69% and 0%
- Total Cell Count [3]: 484 and 162
- Population Apoptotic (%) [4]: 44% and 37.5%
- Population Fragmented Nuclei (%) [4]: 1.39% and 4.31%
- Population Healthy Nuclei (%) [4]: 88.71% and 84.21%
- Population Hoechst High Intensity Objects (%) [4]: 0.2% and 0%
- Population Membrane Permeable-Phenotype (%) [4]: 1.34% and 6.25%
- Population Mitochondria Different-Phenotype (%) [4]: 0.67% and 8.52%
- Population Mitotic Cells (%) [4]: 56% and 62.5%
- Population Normal (%) [4]: 99.8% and 100%
- Population Pyknosed Nuclei (%) [4]: 9.9% and 11.48%
- Population Tubulin-Different-Phenotype (%) [4]: 3.12% and 1.7%
- Total Cell Count [4]: 506 and 209
- Population Apoptotic (%) [5]: 34.95% and 33.33%
- Population Fragmented Nuclei (%) [5]: 3.43% and 2.22%
- Population Healthy Nuclei (%) [5]: 85.16% and 84.44%
- Population Hoechst High Intensity Objects (%) [5]: 0%
- Population Membrane Permeable-Phenotype (%) [5]: 1.17% and 3.07%
- Population Mitochondria Different-Phenotype (%) [5]: 0.13% and 4.82%
- Population Mitotic Cells (%) [5]: 65.05% and 66.67%
- Population Normal (%) [5]: 100%
- Population Pyknosed Nuclei (%) [5]: 11.41% and 13.33%
- Population Tubulin-Different-Phenotype (%) [5]: 0.52% and 1.32%
- Population Apoptotic (%) [6]: 52.17% and 44.9%
- Population Fragmented Nuclei (%) [6]: 2.1% and 0.91%
- Population Healthy Nuclei (%) [6]: 87.73% and 84.29%
- Population Hoechst High Intensity Objects (%) [6]: 0%
- Population Membrane Permeable-Phenotype (%) [6]: 1.26% and 1.79%
- Population Mitochondria Different-Phenotype (%) [6]: 0.5% and 9.68%
- Population Mitotic Cells (%) [6]: 47.83% and 55.1%
- Population Normal (%) [6]: 100%
- Population Pyknosed Nuclei (%) [6]: 10.17% and 14.8%
- Population Tubulin-Different-Phenotype (%) [6]: 3.65% and 0.36%
- Total Cell Count [6]: 905 and 331

Structure (SMILES): O=C(NCCN1CCC(n2c(=O)[nH]c3cc(Cl)ccc32)CC1)c1ccc(F)cc1 [HALOPEMIDE]
- Population Apoptotic (%) [1]: 95% and 50%
- Population Fragmented Nuclei (%) [1]: 24% and 13%
- Population Healthy Nuclei (%) [1]: 65% and 79%
- Population Hoechst High Intensity Objects (%) [1]: 1% and 0%
- Population Membrane Permeable-Phenotype (%) [1]: 6% and 7%
- Population Mitochondria Different-Phenotype (%) [1]: 1% and 2%
- Population Normal (%) [1]: 98% and 100%
- Population Pyknosed Nuclei (%) [1]: 10% and 7%
- Population Tubulin-Different-Phenotype (%) [1]: 2% and 3%
- Total Cell Count [1]: 209 and 105
- Population Apoptotic (%) [2]: 68% and 61%
- Population Fragmented Nuclei (%) [2]: 19% and 12%
- Population Healthy Nuclei (%) [2]: 65% and 78%
- Population Hoechst High Intensity Objects (%) [2]: 4% and 1%
- Population Membrane Permeable-Phenotype (%) [2]: 23% and 26%
- Population Mitochondria Different-Phenotype (%) [2]: 11% and 32%
- Population Mitotic Cells (%) [2]: 31% and 38%
- Population Normal (%) [2]: 95% and 98%
- Population Pyknosed Nuclei (%) [2]: 15% and 8%
- Population Tubulin-Different-Phenotype (%) [2]: 15% and 27%
- Total Cell Count [2]: 244 and 152
- Population Apoptotic (%) [3]: 91% and 81%
- Population Fragmented Nuclei (%) [3]: 22% and 15%
- Population Healthy Nuclei (%) [3]: 68% and 72%
- Population Hoechst High Intensity Objects (%) [3]: 1% and 0%
- Population Membrane Permeable-Phenotype (%) [3]: 6% and 10%
- Population Mitochondria Different-Phenotype (%) [3]: 1% and 3%
- Population Mitotic Cells (%) [3]: 8% and 18%
- Population Normal (%) [3]: 98% and 99%
- Population Pyknosed Nuclei (%) [3]: 9% and 12%
- Population Tubulin-Different-Phenotype (%) [3]: 1% and 8%
- Total Cell Count [3]: 241 and 132
- Population Apoptotic (%) [4]: 75% and 63%
- Population Fragmented Nuclei (%) [4]: 17% and 16%
- Population Healthy Nuclei (%) [4]: 64% and 71%
- Population Hoechst High Intensity Objects (%) [4]: 2% and 3%
- Population Membrane Permeable-Phenotype (%) [4]: 15% and 26%
- Population Mitochondria Different-Phenotype (%) [4]: 10% and 23%
- Population Mitotic Cells (%) [4]: 25% and 36%
- Population Normal (%) [4]: 97% and 96%
- Population Pyknosed Nuclei (%) [4]: 18% and 12%
- Population Tubulin-Different-Phenotype (%) [4]: 7% and 21%
- Total Cell Count [4]: 271 and 159
- Population Apoptotic (%) [5]: 68% and 95%
- Population Fragmented Nuclei (%) [5]: 16% and 17%
- Population Healthy Nuclei (%) [5]: 75% and 69%
- Population Hoechst High Intensity Objects (%) [5]: 2% and 1%
- Population Membrane Permeable-Phenotype (%) [5]: 4% and 9%
- Population Mitochondria Different-Phenotype (%) [5]: 2% and 5%
- Population Normal (%) [5]: 97% and 98%
- Population Pyknosed Nuclei (%) [5]: 7% and 12%
- Population Tubulin-Different-Phenotype (%) [5]: 2% and 6%
- Total Cell Count [5]: 337 and 187
- Population Apoptotic (%) [6]: 81% and 77%
- Population Fragmented Nuclei (%) [6]: 15% and 13%
- Population Healthy Nuclei (%) [6]: 69% and 67%
- Population Hoechst High Intensity Objects (%) [6]: 3% and 6%
- Population Membrane Permeable-Phenotype (%) [6]: 10% and 16%
- Population Mitochondria Different-Phenotype (%) [6]: 5% and 12%
- Population Mitotic Cells (%) [6]: 18% and 22%
- Population Normal (%) [6]: 96% and 93%
- Population Pyknosed Nuclei (%) [6]: 14% and 18%
- Population Tubulin-Different-Phenotype (%) [6]: 5% and 6%
- Total Cell Count [6]: 382 and 197
